Experimental data published in ChEMBL document CHEMBL3259739, “Synthesis and structure-activity relationship of trisubstituted thiazoles as Cdc7 kinase inhibitors” (Eur J Med Chem, 2014).

molecular target: Cyclin-dependent kinase 2/cyclin E1 (Homo sapiens, UniProt P24941); test: Inhibition of CDK2/Cyclin-E (unknown origin) using maltose binding protein as substrate by HTRF assay; assay type: protein-complex assay; conditions: not given

IC50 [µM] | Compound
10.6 | COc1ccc(-c2nc(-c3ccnc(N)n3)sc2C(N)=O)c(Cl)c1
> 125 | CCOC(=O)c1sc(-c2ccncc2)nc1O

Compound | IC50 [µM]
NC(=O)c1sc(-c2ccnc(N)n2)nc1-c1ccc(Cl)cc1Cl | 1.82

molecular target: Non-receptor tyrosine-protein kinase TYK2 (Homo sapiens) (UniProt P29597); test: Inhibition of JH1 catalytic domain of TYK2 (unknown origin) at 1 uM relative to control; conditions: values are per cent of control
Summary of the method: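 Competitive binding panel (KinomeSCAN) of 100 kinases, with compound tested at 1 µM in duplicate. The read-out was percent inhibition relative to control.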

residual binding, % of control [%] | Compound
94 | COc1ccc(-c2nc(-c3ccnc(N)n3)sc2C(N)=O)c(Cl)c1
100 | CCOC(=O)c1sc(-c2ccncc2)nc1O

Compound | residual binding, % of control [%]
NC(=O)c1sc(-c2ccnc(N)n2)nc1-c1ccc(Cl)cc1Cl | 100

molecular target: cAMP-dependent protein kinase catalytic subunit alpha (Homo sapiens) (UniProt P17612); test: Inhibition of PKACalpha (unknown origin) at 1 uM relative to control; conditions: values are per cent of control
Summary of the method: (§1)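 KinomeSCAN competitive binding panel of 100 kinases; compounds tested at 1 µM in duplicate; read-out is percent […] control.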

residual binding, % of control [%] | Compound
70 | COc1ccc(-c2nc(-c3ccnc(N)n3)sc2C(N)=O)c(Cl)c1
100 | CCOC(=O)c1sc(-c2ccncc2)nc1O

Compound | residual binding, % of control [%]
NC(=O)c1sc(-c2ccnc(N)n2)nc1-c1ccc(Cl)cc1Cl | 69

molecular target: T1, Serine/threonine-protein kinase D2 (Homo sapiens) (UniProt Q9BZL6); test: Inhibition of PRKD2 (unknown origin) at 1 uM relative to control; conditions: values are per cent of control; summary of the method: as §1
T1 sequence (whole entry): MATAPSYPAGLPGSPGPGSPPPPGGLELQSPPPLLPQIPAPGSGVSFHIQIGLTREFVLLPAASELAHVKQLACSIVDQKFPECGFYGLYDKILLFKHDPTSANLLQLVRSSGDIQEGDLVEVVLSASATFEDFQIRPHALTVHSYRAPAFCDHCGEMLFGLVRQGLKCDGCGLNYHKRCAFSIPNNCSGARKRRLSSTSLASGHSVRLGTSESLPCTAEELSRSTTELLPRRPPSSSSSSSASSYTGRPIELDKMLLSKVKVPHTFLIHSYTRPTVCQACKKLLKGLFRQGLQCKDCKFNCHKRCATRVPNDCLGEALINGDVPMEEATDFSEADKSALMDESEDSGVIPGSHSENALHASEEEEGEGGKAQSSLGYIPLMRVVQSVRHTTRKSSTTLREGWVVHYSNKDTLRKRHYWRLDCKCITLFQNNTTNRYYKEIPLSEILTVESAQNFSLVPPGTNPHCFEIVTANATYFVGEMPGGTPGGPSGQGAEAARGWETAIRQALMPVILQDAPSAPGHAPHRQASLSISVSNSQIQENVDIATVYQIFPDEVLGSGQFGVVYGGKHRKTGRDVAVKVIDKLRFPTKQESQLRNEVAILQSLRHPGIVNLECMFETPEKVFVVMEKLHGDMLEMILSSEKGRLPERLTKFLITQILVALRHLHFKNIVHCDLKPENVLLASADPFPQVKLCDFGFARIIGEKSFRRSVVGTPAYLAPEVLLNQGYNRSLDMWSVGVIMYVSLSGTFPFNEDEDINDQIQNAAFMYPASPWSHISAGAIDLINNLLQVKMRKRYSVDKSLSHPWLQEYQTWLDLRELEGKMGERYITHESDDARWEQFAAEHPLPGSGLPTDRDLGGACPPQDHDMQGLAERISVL

residual binding, % of control [%] | Compound
77 | COc1ccc(-c2nc(-c3ccnc(N)n3)sc2C(N)=O)c(Cl)c1
99 | CCOC(=O)c1sc(-c2ccncc2)nc1O

Compound | residual binding, % of control [%]
NC(=O)c1sc(-c2ccnc(N)n2)nc1-c1ccc(Cl)cc1Cl | 92

molecular target: Receptor-interacting serine/threonine-protein kinase 2 (Homo sapiens) (UniProt O43353); test: Inhibition of RIPK2 (unknown origin) at 1 uM relative to control; conditions: values are per cent of control; summary of the method: as §1

residual binding, % of control [%] | Compound
96 | COc1ccc(-c2nc(-c3ccnc(N)n3)sc2C(N)=O)c(Cl)c1
99 | CCOC(=O)c1sc(-c2ccncc2)nc1O

Compound | residual binding, % of control [%]
NC(=O)c1sc(-c2ccnc(N)n2)nc1-c1ccc(Cl)cc1Cl | 82

molecular target: Serine/threonine-protein kinase 33 (Homo sapiens) (UniProt Q9BYT3); test: Inhibition of STK33 (unknown origin) at 1 uM relative to control; conditions: values are per cent of control; summary of the method: as §1

residual binding, % of control [%] | Compound
100 | COc1ccc(-c2nc(-c3ccnc(N)n3)sc2C(N)=O)c(Cl)c1
100 | CCOC(=O)c1sc(-c2ccncc2)nc1O

Compound | residual binding, % of control [%]
NC(=O)c1sc(-c2ccnc(N)n2)nc1-c1ccc(Cl)cc1Cl | 100

molecular target: Tyrosine-protein kinase BTK (Homo sapiens) (UniProt Q06187); test: Inhibition of BTK (unknown origin) at 1 uM relative to control; values are per cent of control; conditions: not given
Sequence (Q06187 whole entry): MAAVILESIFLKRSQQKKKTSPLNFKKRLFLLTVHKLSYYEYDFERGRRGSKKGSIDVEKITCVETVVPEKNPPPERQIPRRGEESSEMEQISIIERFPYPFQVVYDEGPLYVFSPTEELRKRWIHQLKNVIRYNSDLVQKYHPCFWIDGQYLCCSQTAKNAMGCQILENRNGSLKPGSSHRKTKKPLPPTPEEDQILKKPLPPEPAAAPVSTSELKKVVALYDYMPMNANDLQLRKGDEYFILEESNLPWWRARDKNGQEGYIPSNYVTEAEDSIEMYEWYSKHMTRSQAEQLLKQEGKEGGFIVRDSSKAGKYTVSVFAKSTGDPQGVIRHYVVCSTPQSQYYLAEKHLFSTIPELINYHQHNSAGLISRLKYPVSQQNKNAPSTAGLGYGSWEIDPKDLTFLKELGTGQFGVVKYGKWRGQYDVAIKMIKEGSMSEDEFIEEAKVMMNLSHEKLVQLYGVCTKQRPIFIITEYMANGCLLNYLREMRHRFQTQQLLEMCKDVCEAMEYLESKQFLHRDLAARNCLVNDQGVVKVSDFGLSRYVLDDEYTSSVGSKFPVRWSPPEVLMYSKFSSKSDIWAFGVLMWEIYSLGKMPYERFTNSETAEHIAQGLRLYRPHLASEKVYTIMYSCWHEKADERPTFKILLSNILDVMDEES

residual activity [%] | Compound
76 | COc1ccc(-c2nc(-c3ccnc(N)n3)sc2C(N)=O)c(Cl)c1
92 | CCOC(=O)c1sc(-c2ccncc2)nc1O

Compound | residual activity [%]
NC(=O)c1sc(-c2ccnc(N)n2)nc1-c1ccc(Cl)cc1Cl | 75

molecular target: Tyrosine-protein kinase Lyn (Homo sapiens) (UniProt P07948); test: Inhibition of LYN (unknown origin) at 1 uM relative to control; values are per cent of control; conditions: not given

residual activity [%] | Compound
88 | COc1ccc(-c2nc(-c3ccnc(N)n3)sc2C(N)=O)c(Cl)c1
80 | CCOC(=O)c1sc(-c2ccncc2)nc1O

Compound | residual activity [%]
NC(=O)c1sc(-c2ccnc(N)n2)nc1-c1ccc(Cl)cc1Cl | 81

molecular target: RAC-alpha serine/threonine-protein kinase (Homo sapiens) (UniProt P31749); test: Inhibition of AKT1 (unknown origin) at 1 uM relative to control; values are per cent of control; conditions: not given

residual activity [%] | Compound
66 | COc1ccc(-c2nc(-c3ccnc(N)n3)sc2C(N)=O)c(Cl)c1
75 | CCOC(=O)c1sc(-c2ccncc2)nc1O

Compound | residual activity [%]
NC(=O)c1sc(-c2ccnc(N)n2)nc1-c1ccc(Cl)cc1Cl | 80

molecular target: Epidermal growth factor receptor (Homo sapiens) (UniProt P00533); test: Inhibition of EGFR (unknown origin) at 1 uM relative to control; values are per cent of control; conditions: not given

residual activity [%] | Compound
81 | COc1ccc(-c2nc(-c3ccnc(N)n3)sc2C(N)=O)c(Cl)c1
78 | CCOC(=O)c1sc(-c2ccncc2)nc1O

Compound | residual activity [%]
NC(=O)c1sc(-c2ccnc(N)n2)nc1-c1ccc(Cl)cc1Cl | 100

molecular target: Mitogen-activated protein kinase 1 (Homo sapiens) (UniProt P28482); test: Inhibition of ERK2 (unknown origin) at 1 uM relative to control; values are per cent of control; conditions: not given

residual activity [%] | Compound
82 | COc1ccc(-c2nc(-c3ccnc(N)n3)sc2C(N)=O)c(Cl)c1
93 | CCOC(=O)c1sc(-c2ccncc2)nc1O

Compound | residual activity [%]
NC(=O)c1sc(-c2ccnc(N)n2)nc1-c1ccc(Cl)cc1Cl | 79

molecular target: Mitogen-activated protein kinase 10 (Homo sapiens) (UniProt P53779); test: Inhibition of JNK3 (unknown origin) at 1 uM relative to control; values are per cent of control; conditions: not given
Sequence (P53779 whole entry): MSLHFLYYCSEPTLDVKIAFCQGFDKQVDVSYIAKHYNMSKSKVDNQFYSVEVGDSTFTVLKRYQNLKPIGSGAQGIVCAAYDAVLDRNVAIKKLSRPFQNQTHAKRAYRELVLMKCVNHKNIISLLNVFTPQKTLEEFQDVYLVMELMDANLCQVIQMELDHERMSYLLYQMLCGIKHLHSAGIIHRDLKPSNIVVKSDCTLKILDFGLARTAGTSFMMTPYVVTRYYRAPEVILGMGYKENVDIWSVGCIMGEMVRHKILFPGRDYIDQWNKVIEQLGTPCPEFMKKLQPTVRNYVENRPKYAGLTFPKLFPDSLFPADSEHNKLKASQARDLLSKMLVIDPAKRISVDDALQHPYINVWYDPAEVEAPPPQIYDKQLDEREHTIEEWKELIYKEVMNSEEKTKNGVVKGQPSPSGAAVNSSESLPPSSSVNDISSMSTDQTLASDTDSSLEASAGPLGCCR

residual activity [%] | Compound
46 | COc1ccc(-c2nc(-c3ccnc(N)n3)sc2C(N)=O)c(Cl)c1
93 | CCOC(=O)c1sc(-c2ccncc2)nc1O

Compound | residual activity [%]
NC(=O)c1sc(-c2ccnc(N)n2)nc1-c1ccc(Cl)cc1Cl | 83

molecular target: Mitogen-activated protein kinase kinase kinase 9 (Homo sapiens) (UniProt P80192); test: Inhibition of MLK1 (unknown origin) at 1 uM relative to control; values are per cent of control; conditions: not given
Sequence (P80192 whole entry, looked up): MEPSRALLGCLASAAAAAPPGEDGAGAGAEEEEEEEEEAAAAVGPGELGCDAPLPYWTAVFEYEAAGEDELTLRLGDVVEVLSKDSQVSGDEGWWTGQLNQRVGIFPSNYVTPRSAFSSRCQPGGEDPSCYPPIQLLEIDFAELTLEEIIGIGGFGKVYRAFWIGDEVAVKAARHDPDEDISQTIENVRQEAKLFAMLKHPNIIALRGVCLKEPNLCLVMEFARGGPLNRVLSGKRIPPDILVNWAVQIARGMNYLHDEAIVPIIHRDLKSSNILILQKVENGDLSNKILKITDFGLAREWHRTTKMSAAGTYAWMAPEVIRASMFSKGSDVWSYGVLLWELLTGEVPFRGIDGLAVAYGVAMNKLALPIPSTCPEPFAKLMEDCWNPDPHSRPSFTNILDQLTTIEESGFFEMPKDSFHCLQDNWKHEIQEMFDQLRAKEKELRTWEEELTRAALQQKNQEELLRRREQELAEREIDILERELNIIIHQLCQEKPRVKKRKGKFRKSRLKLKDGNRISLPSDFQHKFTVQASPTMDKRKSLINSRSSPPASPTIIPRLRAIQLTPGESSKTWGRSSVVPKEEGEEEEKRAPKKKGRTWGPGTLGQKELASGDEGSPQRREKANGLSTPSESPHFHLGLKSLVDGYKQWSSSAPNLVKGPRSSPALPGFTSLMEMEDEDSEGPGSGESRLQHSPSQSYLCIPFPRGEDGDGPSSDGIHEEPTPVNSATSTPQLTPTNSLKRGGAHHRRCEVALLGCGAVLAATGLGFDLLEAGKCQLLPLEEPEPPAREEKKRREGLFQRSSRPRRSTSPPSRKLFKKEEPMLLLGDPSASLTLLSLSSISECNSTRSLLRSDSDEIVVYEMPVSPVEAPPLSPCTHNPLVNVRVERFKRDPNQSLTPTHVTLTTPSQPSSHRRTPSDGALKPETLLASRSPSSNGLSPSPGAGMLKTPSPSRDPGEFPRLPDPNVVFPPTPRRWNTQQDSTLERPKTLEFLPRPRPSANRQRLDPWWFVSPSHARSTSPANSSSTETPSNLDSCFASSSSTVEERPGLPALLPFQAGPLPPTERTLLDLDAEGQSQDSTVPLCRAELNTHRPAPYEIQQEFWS

residual activity [%] | Compound
94 | COc1ccc(-c2nc(-c3ccnc(N)n3)sc2C(N)=O)c(Cl)c1
90 | CCOC(=O)c1sc(-c2ccncc2)nc1O

Compound | residual activity [%]
NC(=O)c1sc(-c2ccnc(N)n2)nc1-c1ccc(Cl)cc1Cl | 99

molecular target: Ephrin type-A receptor 2 (Homo sapiens) (UniProt P29317); test: Inhibition of EPHA2 (unknown origin) at 1 uM relative to control; values are per cent of control; conditions: not given

residual activity [%] | Compound
80 | COc1ccc(-c2nc(-c3ccnc(N)n3)sc2C(N)=O)c(Cl)c1
78 | CCOC(=O)c1sc(-c2ccncc2)nc1O

Compound | residual activity [%]
NC(=O)c1sc(-c2ccnc(N)n2)nc1-c1ccc(Cl)cc1Cl | 88

molecular target: Calcium/calmodulin-dependent protein kinase type II subunit delta (Homo sapiens) (UniProt Q13557); test: Inhibition of CAMK2D (unknown origin) at 1 uM relative to control; values are per cent of control; conditions: not given

residual activity [%] | Compound
93 | COc1ccc(-c2nc(-c3ccnc(N)n3)sc2C(N)=O)c(Cl)c1
79 | CCOC(=O)c1sc(-c2ccncc2)nc1O

Compound | residual activity [%]
NC(=O)c1sc(-c2ccnc(N)n2)nc1-c1ccc(Cl)cc1Cl | 90

molecular target: Mitogen-activated protein kinase kinase kinase 1 (Homo sapiens) (UniProt Q13233); test: Inhibition of MAP3K1 (unknown origin) at 1 uM relative to control; values are per cent of control; conditions: not given
Sequence (Q13233 whole entry): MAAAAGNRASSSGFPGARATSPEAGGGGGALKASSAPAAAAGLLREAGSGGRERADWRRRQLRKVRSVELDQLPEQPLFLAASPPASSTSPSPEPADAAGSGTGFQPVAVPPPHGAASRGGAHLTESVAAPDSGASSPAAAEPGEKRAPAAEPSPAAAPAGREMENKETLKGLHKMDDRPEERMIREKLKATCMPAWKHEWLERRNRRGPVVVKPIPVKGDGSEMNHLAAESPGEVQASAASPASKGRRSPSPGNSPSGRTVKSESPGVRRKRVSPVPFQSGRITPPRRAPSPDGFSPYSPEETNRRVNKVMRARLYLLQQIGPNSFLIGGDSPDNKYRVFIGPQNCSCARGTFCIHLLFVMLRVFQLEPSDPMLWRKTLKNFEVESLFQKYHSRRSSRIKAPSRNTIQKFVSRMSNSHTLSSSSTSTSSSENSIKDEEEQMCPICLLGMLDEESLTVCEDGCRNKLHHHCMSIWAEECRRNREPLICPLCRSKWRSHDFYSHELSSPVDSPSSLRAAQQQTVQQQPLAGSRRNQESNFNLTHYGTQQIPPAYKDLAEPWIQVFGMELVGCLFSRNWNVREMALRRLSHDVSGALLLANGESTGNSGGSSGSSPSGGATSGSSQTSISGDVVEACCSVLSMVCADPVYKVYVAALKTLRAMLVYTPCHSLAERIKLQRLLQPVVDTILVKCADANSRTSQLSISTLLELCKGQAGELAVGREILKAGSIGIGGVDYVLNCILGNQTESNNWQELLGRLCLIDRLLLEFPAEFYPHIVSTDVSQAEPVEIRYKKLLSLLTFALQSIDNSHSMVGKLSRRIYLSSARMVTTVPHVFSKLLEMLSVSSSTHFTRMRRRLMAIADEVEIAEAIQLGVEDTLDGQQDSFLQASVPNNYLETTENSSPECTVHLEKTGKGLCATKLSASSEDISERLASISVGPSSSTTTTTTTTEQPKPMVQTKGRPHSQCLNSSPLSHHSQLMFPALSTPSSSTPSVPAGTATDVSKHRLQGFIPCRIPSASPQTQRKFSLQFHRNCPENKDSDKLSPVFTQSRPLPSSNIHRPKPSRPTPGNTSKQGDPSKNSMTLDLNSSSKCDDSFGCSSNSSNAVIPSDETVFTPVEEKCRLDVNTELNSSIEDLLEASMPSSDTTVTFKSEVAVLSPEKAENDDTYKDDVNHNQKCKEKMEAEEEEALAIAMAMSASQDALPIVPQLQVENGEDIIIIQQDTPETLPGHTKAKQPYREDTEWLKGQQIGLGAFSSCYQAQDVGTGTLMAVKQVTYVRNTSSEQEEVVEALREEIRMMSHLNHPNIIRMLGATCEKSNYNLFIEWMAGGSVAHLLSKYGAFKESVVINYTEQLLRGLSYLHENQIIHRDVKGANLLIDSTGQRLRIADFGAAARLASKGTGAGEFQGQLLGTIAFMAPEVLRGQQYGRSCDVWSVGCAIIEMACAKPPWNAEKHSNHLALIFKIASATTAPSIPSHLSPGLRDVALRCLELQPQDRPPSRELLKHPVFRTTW

residual activity [%] | Compound
93 | COc1ccc(-c2nc(-c3ccnc(N)n3)sc2C(N)=O)c(Cl)c1
85 | CCOC(=O)c1sc(-c2ccncc2)nc1O

Compound | residual activity [%]
NC(=O)c1sc(-c2ccnc(N)n2)nc1-c1ccc(Cl)cc1Cl | 97

molecular target: Mitogen-activated protein kinase kinase kinase kinase 4 (Homo sapiens) (UniProt O95819); test: Inhibition of MAP4K4 (unknown origin) at 1 uM relative to control; values are per cent of control; conditions: not given
Sequence (O95819 2-1239 limits assumed): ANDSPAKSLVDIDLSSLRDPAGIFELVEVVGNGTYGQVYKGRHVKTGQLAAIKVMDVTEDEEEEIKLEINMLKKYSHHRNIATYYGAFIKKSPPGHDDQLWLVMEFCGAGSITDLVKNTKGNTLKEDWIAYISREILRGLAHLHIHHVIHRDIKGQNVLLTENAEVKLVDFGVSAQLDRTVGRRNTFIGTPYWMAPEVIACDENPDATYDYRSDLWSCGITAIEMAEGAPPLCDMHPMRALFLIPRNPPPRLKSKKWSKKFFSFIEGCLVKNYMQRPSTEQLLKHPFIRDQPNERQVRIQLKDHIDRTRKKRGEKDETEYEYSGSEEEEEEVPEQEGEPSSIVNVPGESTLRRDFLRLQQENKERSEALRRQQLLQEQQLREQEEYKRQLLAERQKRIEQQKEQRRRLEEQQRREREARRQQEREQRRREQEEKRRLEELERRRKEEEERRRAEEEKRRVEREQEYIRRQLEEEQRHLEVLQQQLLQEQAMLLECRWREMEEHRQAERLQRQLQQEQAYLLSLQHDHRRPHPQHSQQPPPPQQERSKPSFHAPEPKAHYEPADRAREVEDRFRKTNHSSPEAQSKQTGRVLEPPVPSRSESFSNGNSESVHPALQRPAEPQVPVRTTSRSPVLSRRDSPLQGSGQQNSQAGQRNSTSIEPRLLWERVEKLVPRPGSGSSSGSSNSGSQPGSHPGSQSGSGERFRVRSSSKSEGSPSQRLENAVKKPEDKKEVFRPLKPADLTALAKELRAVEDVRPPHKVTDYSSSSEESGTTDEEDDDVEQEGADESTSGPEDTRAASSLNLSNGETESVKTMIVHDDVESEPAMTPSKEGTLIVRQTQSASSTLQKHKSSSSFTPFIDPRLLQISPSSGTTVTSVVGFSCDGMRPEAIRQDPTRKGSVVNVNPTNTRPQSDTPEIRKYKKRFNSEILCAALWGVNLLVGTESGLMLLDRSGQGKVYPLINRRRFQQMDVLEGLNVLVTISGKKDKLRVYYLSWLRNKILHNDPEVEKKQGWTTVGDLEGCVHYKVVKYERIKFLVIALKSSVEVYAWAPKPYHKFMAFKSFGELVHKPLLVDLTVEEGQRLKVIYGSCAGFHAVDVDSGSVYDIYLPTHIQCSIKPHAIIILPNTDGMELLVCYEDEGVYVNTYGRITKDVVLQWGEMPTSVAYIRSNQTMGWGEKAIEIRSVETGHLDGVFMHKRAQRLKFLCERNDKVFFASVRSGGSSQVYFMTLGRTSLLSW

residual activity [%] | Compound
89 | COc1ccc(-c2nc(-c3ccnc(N)n3)sc2C(N)=O)c(Cl)c1
80 | CCOC(=O)c1sc(-c2ccncc2)nc1O

Compound | residual activity [%]
NC(=O)c1sc(-c2ccnc(N)n2)nc1-c1ccc(Cl)cc1Cl | 72

molecular target: Mitogen-activated protein kinase 14 (Homo sapiens) (UniProt Q16539); test: Inhibition of p38-alpha (unknown origin) at 1 uM relative to control; values are per cent of control; conditions: not given

residual activity [%] | Compound
100 | COc1ccc(-c2nc(-c3ccnc(N)n3)sc2C(N)=O)c(Cl)c1
76 | CCOC(=O)c1sc(-c2ccncc2)nc1O

Compound | residual activity [%]
NC(=O)c1sc(-c2ccnc(N)n2)nc1-c1ccc(Cl)cc1Cl | 95
